In ChEMBL document CHEMBL1157169, “A class of novel nitronyl nitroxide labeling basic and acidic amino acids: synthesis, application for preparing ESR optionally labeling peptides, and bioactivity investigations” (Bioorg Med Chem, 2008):
Where a SMILES comes first, the peptide text is derived from it. The star is where a group is joined. X2 = CC1(C)N(O)C(c2ccc(OCC(=O)*)cc2)=[N+]([O-])C1(C)C; X1 = CC1(C)N(O)C(c2ccc(OCCN*)cc2)=[N+]([O-])C1(C)C

Tests used:
PC-12 [1] = experiment: Radical scavenging activity in rat PC12 cells assessed as inhibition of hydroxyl radical-induced cell damage by MTT assay; type: functional, cell-based
Method in brief: (§1)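 PC12 cells grown in DMEM with 10% heat-inactivated horse serum, 5% FBS and 1.0 mM pyruvate at 37 °C, 5% CO2. Seeded at 20,000 cells/well on poly-L-lysine and attached 24 h. Pretreated 1 h with 12.5–200 µM compound. Damage induced by SNP 2 mM for 2 h (NO), H2O2 1 mM for 1 h, or H2O2 1 mM/Fe(II) 30 µM for 1 h (·OH). Media replaced, cells incubated 14 h, survival measured by MTT.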

Aorta [2] = experiment: Nitric oxide radical scavenging activity in rat aortic strip assessed as inhibition of acetylcholine-induced vasorelaxation at 10 uM; type: functional, tissue-based
PC-12 [3] = experiment: Radical scavenging activity in rat PC12 cells assessed as inhibition of nitric oxide radical-induced cell damage by MTT assay; type: functional, cell-based; method in brief: as §1
Aorta [4] = experiment: Nitric oxide radical scavenging activity in rat aortic strip assessed as inhibition of acetylcholine-induced vasorelaxation at 100 uM; type: functional, tissue-based
PC-12 [5] = experiment: Radical scavenging activity in rat PC12 cells assessed as inhibition of hydrogen peroxide radical-induced cell damage by MTT assay; type: functional, cell-based; method in brief: as §1
Aorta [6] = experiment: Nitric oxide radical scavenging activity in rat aortic strip assessed as inhibition of acetylcholine-induced vasorelaxation at 1 uM; type: functional, tissue-based
Blood [7] = experiment: Inhibition of 0.1 uM adenosine diphosphate-induced platelet aggregation in rabbit blood; type: functional, Oryctolagus cuniculus
Method in brief: (§2)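 Platelet-rich plasma made by centrifuging normal rabbit blood anticoagulated with sodium citrate (3.8% final). Platelets adjusted to 2×10^5/µl with autologous plasma. Aggregation induced by PAF or ADP (final 10^-5–10^-7 M) and read by turbidimetry in an aggregometer. Maximal aggregation rate (Am%) taken as peak height of the curve.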

Blood [8] = experiment: Inhibition of 0.1 uM platelet activating factor-induced platelet aggregation in rabbit blood; type: functional, Oryctolagus cuniculus; method in brief: as §2
Blood [9] = experiment: Inhibition of 1 uM platelet activating factor-induced platelet aggregation in rabbit blood; type: functional, Oryctolagus cuniculus; method in brief: as §2
Blood [10] = experiment: Inhibition of 1 uM adenosine diphosphate-induced platelet aggregation in rabbit blood; type: functional, Oryctolagus cuniculus; method in brief: as §2
Rattus norvegicus [11] = experiment: Antithrombotic activity in Wistar rat assessed as wet thrombus weight at 5 umol/kg; type: functional
Method in brief: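 Male Wistar rats (250–300 g) anesthetized with pentobarbital sodium (80.0 mg/kg, ip). The right carotid artery and left jugular vein were cannulated via a polyethylene tube containing a thread, filled with NS or compound dissolved in NS (vehicle NS). Blood shunted 15 min. The thread was weighed wet, then after 2 weeks in a desiccator weighed dry. n = 10, ANOVA.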

Rattus norvegicus [12] = experiment: Antithrombotic activity in Wistar rat assessed as dry thrombus weight at 5 umol/kg
Blood [13] = experiment: Inhibition of 10 uM adenosine diphosphate-induced platelet aggregation in rabbit blood; type: functional, Oryctolagus cuniculus; method in brief: as §2
Blood [14] = experiment: Inhibition of 10 uM platelet activating factor-induced platelet aggregation in rabbit blood; type: functional, Oryctolagus cuniculus; method in brief: as §2
[15] = Aqueous stability assessed as decomposition time at pH 7.4; type: physicochemical; conditions: buffer
Method in brief: (§3)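 Each sample dissolved in aqueous solution at pH 2.0, 7.4 or 11.5 (final 10^-2 mM) and held at room temperature for up to 200 h. Decomposition followed by TLC (CHCl3/CH3OH, 20:1). Value is the time at which decomposition appeared.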

[16] = Aqueous stability assessed as decomposition time at pH 11.5; type: physicochemical; conditions: buffer; method in brief: as §3
[17] = Aqueous stability assessed as decomposition time at pH 2.0; type: physicochemical; conditions: buffer; method in brief: as §3
Oryctolagus cuniculus = species: Oryctolagus cuniculus; experiment: Thrombolytic activity against rabbit fibrinogen assessed as fibrinogen lysis area at 4.5 uM
Method in brief: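 Equal volumes of 0.3% rabbit fibrinogen and 0.95% agarose in 50 mM sodium barbiturate buffer (pH 7.8), coagulated with thrombin (100 IU/mL). After 30 min at 4 °C, 5 mm wells were punched and 30 µl of sample in NS added per well. Plates incubated and lysis area measured in mm². ANOVA.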

Plasma = experiment: Thrombolytic activity in rabbit plasma assessed as euglobulin clot lysis time at 4.5 uM; type: functional, Oryctolagus cuniculus
Method in brief: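 Rabbit plasma diluted 1:20 in water and precipitated at pH 5.7 with 0.25% acetic acid for 30 min at 4 °C. Centrifuged at 2000g for 15 min. […] Sample added and time to clot lysis recorded.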

Rattus norvegicus [18] = experiment: Thrombolytic activity in Wistar rat assessed as reduction in thrombus weight at 10 umol/kg; type: functional
Method in brief: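 Male Wistar rats (200–300 g) anesthetized with pentobarbital sodium (80.0 mg/kg, ip). A steel helix was left 15 min in 1.0 ml carotid artery blood, and the helix with thrombus was weighed. It was placed in a polyethylene tube filled with heparin sodium (50 IU/ml NS) inserted into the left jugular vein. Heparin was injected, then compound dissolved in NS. Read-out is reduction in thrombus weight.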

Time [15]	Time [16]	Time [17]	Activity (Oryctolagus cuniculus)	SMILES	EC50 (PC-12 [1])	inhibition (Aorta [2])	EC50 (PC-12 [3])	inhibition (Aorta [4])	EC50 (PC-12 [5])	inhibition (Aorta [6])	inhibition (INH) (Blood [7])	inhibition (INH) (Blood [8])	inhibition (INH) (Blood [9])	inhibition (INH) (Blood [10])	Activity (Rattus norvegicus [11])	dry thrombus weight (Rattus norvegicus [12])	inhibition (INH) (Blood [13])	inhibition (INH) (Blood [14])	Time (Plasma)	Activity (Rattus norvegicus [18])
–	–	–	–	CC1(C)N(O)C(c2ccc(OCC(=O)N[C@@H](CCCCN)C(=O)O)cc2)=[N+]([O-])C1(C)C	99.1 µM	74%	90.6 µM	98.9%	30.1 µM	28.7%	–	–	–	–	–	–	–	–	–	–
–	–	–	–	CC1(C)N(O)C(c2ccc(OCCNC(=O)C[C@H](N)C(=O)O)cc2)=[N+]([O-])C1(C)C	58.2 µM	72.8%	42.3 µM	97.5%	48.6 µM	26.7%	–	–	–	–	–	–	–	–	–	–
–	–	–	–	CC(C)[C@H](NC(=O)[C@H](CC(=O)O)NC(=O)CNC(=O)[C@@H](N)CCCNC(=N)N)C(=O)O (H-RGDV-OH)	–	7.6%	–	10.5%	–	5.3%	12.65%	20.01%	34.84%	33.41%	28.6 mg	4.43 mg	49.78%	52.07%	–	–
> 200 h	> 200 h	> 200 h	–	CC1(C)N(O)C(c2ccc(O)cc2)=[N+]([O-])C1(C)C	56.9 µM	73.1%	40 µM	99.2%	49.1 µM	26.1%	49.01%	53.04%	52.45%	50.39%	38.9 mg	6.8 mg	49.28%	54%	–	–
–	–	–	–	CC1(C)N(O)C(c2ccc(OCCNC(=O)CC[C@H](N)C(=O)N[C@H](CS)C(=O)NCC(=O)O)cc2)=[N+]([O-])C1(C)C	–	72.2%	–	97.3%	–	25.9%	–	–	–	–	–	–	–	–	–	–
–	–	–	–	COC(=O)[C@@H](N)CC(=O)NCCOc1ccc(C2=[N+]([O-])C(C)(C)C(C)(C)N2O)cc1	55.6 µM	76%	39 µM	99.1%	47.8 µM	29.2%	–	–	–	–	–	–	–	–	–	–
–	–	–	–	CC(C)(C)OC(=O)N[C@@H](CCCNC(=N)NC(=O)COc1ccc(C2=[N+]([O-])C(C)(C)C(C)(C)N2O)cc1)C(=O)O	102 µM	71.2%	93 µM	95%	32.4 µM	24.1%	–	–	–	–	–	–	–	–	–	–
–	–	–	–	N=C(N)NCCC[C@H](N)C(=O)NCC(=O)N[C@@H](CC(=O)O)C(=O)N[C@@H](CO)C(=O)O	–	4.3%	–	8.9%	–	2.9%	16.6%	22.03%	36.47%	39.62%	27.9 mg	4.22 mg	51.5%	53.69%	–	–
–	–	–	–	CC(C)(C)OC(=O)N[C@@H](CCC(=O)NCCOc1ccc(C2=[N+]([O-])C(C)(C)C(C)(C)N2O)cc1)C(=O)O	59 µM	72.4%	42.7 µM	96.9%	49.9 µM	26%	–	–	–	–	–	–	–	–	–	–
–	–	–	–	CC(C)[C@H](NC(=O)[C@H](CC(=O)O)NC(=O)CNC(=O)[C@@H](N)CCCNC(=N)NC(=O)COc1ccc(C2=[N+]([O-])C(C)(C)C(C)(C)N2O)cc1)C(=O)O (H-R(X2)GDV-OH)	102 µM	72.8%	93 µM	96.6%	32.8 µM	26.2%	16.38%	19.88%	32.8%	39.6%	26.11 mg	4.18 mg	50.2%	50.26%	–	–
–	–	–	–	N[C@@H](CCC(=O)O)C(=O)N[C@@H](CS)C(=O)NCC(=O)O (H-Glu-Cys-Gly-OH)	–	5.2%	–	9.2%	–	3.2%	–	–	–	–	–	–	–	–	–	–
–	–	–	–	CC1(C)N(O)C(c2ccc(OCC(=O)N[C@@H](CCCNC(=N)N)C(=O)O)cc2)=[N+]([O-])C1(C)C	101 µM	10.7%	92.9 µM	15.9%	32.1 µM	7.8%	–	–	–	–	–	–	–	–	–	–
18 h	2.5 h	2 h	–	CC1(C)N(O)C(C(=O)O)=[N+]([O-])C1(C)C	–	25%	–	34.3%	–	1.7%	–	–	–	–	–	–	–	–	–	–
18 h	2.5 h	2 h	–	CC1(C)N(O)C=[N+]([O-])C1(C)C	–	8.6%	–	31.2%	–	1.7%	–	–	–	–	–	–	–	–	–	–
–	–	–	–	CC1(C)N(O)C(c2ccc(OCCNC(=O)CC[C@H](N)C(=O)O)cc2)=[N+]([O-])C1(C)C	58.1 µM	72.4%	41.8 µM	97.1%	49.6 µM	26.2%	–	–	–	–	–	–	–	–	–	–
–	–	–	–	CC(C)(C)OC(=O)N[C@@H](CCCCNC(=O)COc1ccc(C2=[N+]([O-])C(C)(C)C(C)(C)N2O)cc1)C(=O)O	97.7 µM	72.7%	89.9 µM	97.9%	29.3 µM	28%	–	–	–	–	–	–	–	–	–	–
> 200 h	> 200 h	> 200 h	–	CC1(C)N(O)C(c2ccccc2)=[N+]([O-])C1(C)C	–	62.7%	–	81.9%	–	9.8%	–	–	–	–	–	–	–	–	–	–
–	–	–	–	CC1(C)N(O)C(c2ccc(OCCNC(=O)CC[C@H](N)C(=O)N[C@@H](CS)C(=O)NCC(=O)O)cc2)=[N+]([O-])C1(C)C	54.9 µM	–	37.8 µM	–	47 µM	–	–	–	–	–	–	–	–	–	–	–
–	–	–	214 mm2	C[C@H](NC(=O)[C@@H]1CCCN1)C(=O)N[C@@H](CCCCN)C(=O)O (H-Pro-Ala-Lys-OH)	–	6.1%	–	9.5%	–	4.5%	–	–	–	–	–	–	–	–	101.6 min	24.11 mg
18 h	2.5 h	2 h	–	CC1(C)N(O)C(CCl)=[N+]([O-])C1(C)C	–	7.7%	–	25%	–	1.6%	–	–	–	–	–	–	–	–	–	–
30 h	18 h	15 h	–	CC1(C)N(O)C(c2ccco2)=[N+]([O-])C1(C)C	–	20.2%	–	44.4%	–	1.6%	–	–	–	–	–	–	–	–	–	–
–	–	–	–	CC1(C)N(O)C(c2ccc(OCCNC(=O)C[C@H](NC(=O)CNC(=O)[C@@H](N)CCCNC(=N)N)C(=O)N[C@@H](CO)C(=O)O)cc2)=[N+]([O-])C1(C)C (H-RGD(X1)S-OH)	102 µM	71.3%	92.9 µM	95.9%	32 µM	24%	16.11%	21.52%	34.33%	39.43%	25.01 mg	4.08 mg	50%	51.59%	–	–
–	–	–	–	CC1(C)N(O)C(c2ccc(OCC(=O)NCCCC[C@H](N)C(=O)O)cc2)=[N+]([O-])C1(C)C	98.8 µM	72.3%	90.6 µM	98.6%	29.9 µM	25.4%	–	–	–	–	–	–	–	–	–	–
> 200 h	> 200 h	> 200 h	–	CC1(C)N(O)C(c2ccc([N+](=O)[O-])cc2)=[N+]([O-])C1(C)C	–	71.3%	–	98%	–	–	–	–	–	–	–	–	–	–	–	–

SMILES	Time [15]	Time [16]	Time [17]	Activity (Oryctolagus cuniculus)	EC50 (PC-12 [1])	inhibition (Aorta [2])	EC50 (PC-12 [3])	inhibition (Aorta [4])	EC50 (PC-12 [5])	inhibition (Aorta [6])	inhibition (INH) (Blood [7])	inhibition (INH) (Blood [8])	inhibition (INH) (Blood [9])	inhibition (INH) (Blood [10])	Activity (Rattus norvegicus [11])	dry thrombus weight (Rattus norvegicus [12])	inhibition (INH) (Blood [13])	inhibition (INH) (Blood [14])	Time (Plasma)	Activity (Rattus norvegicus [18])
CC1(C)N(O)C(c2cccnc2)=[N+]([O-])C1(C)C	30 h	18 h	15 h	–	–	16.6%	–	48.6%	–	1.7%	–	–	–	–	–	–	–	–	–	–
